Residues, ends and D or L forms follow the SMILES beside them. *: point of attachment. Cbz = O=C(OCc1ccccc1)*
Assays:
Type in all cases: functional
Rattus norvegicus [1] = assay: Ability (% reversal in rats) to reverse electroconvulsive shock-induced amnesia in rodents at a dose of 0.0010 (mg/kg) (following i.m. administration)
In short: (§1)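 Passive avoidance (step-through, lighted vs darkened compartment). […], ECS (20 mA, 1 s) was given transcorneally via saline-soaked electrodes, and maximal hindlimb extension was required. Drug was given im at selected doses 2 h post-training. One hour later, entry latency to the dark side was recorded, with 60 s counted as retention. At least 75% of ECS controls had to be amnesic. Replicates were mostly not run.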

Rattus norvegicus [2] = assay: Compound was tested for its ability (% reversal in rats) to reverse electroconvulsive shock-induced amnesia in rodents at a dose of 0.032 (mg/kg) administered intramuscularly (im); in short: as §1
Rattus norvegicus [3] = assay: Ability (% reversal in rats) to reverse electroconvulsive shock-induced amnesia in rodents at a dose of 0.10 (mg/kg) (following intramuscular dosing); in short: as §1
Rattus norvegicus [4] = assay: Compound was tested for its ability (% reversal in rats) to reverse electroconvulsive shock-induced amnesia in rodents at a dose of 0.0001 (mg/kg) administered intramuscularly (im); in short: as §1
Rattus norvegicus [5] = assay: Ability (% reversal in rats) to reverse electroconvulsive shock-induced amnesia in rodents at a dose of 0.010 (mg/kg) administered intramuscularly (im); in short: as §1
Rattus norvegicus [6] = assay: Compound was tested for its ability (% reversal in rats) to reverse electroconvulsive shock-induced amnesia in rodents at a dose of 1 (mg/kg) administered intramuscularly (im); in short: as §1
Rattus norvegicus [7] = assay: Compound was tested for its ability (% reversal in rats) to reverse electroconvulsive shock-induced amnesia in rodents at a dose of 10 (mg/kg) administered intramuscularly (im); in short: as §1
Rattus norvegicus [8] = assay: Compound was tested for its ability (% reversal in rats) to reverse electroconvulsive shock-induced amnesia in rodents at a dose of 100 (mg/kg) administered intramuscularly (im); in short: as §1
Rattus norvegicus [9] = assay: Compound was tested for its ability (% reversal in rats) to reverse electroconvulsive shock-induced amnesia in rodents at a dose of 1 (mg/kg) administered intramuscularly (im).; in short: as §1
Rattus norvegicus [10] = assay: Compound was tested for its ability (% reversal in rats) to reverse electroconvulsive shock-induced amnesia in rodents at a dose of 0.0010 (mg/kg) administered intramuscularly (im).; in short: as §1
Rattus norvegicus [11] = assay: Compound was tested for its ability (% reversal in rats) to reverse electroconvulsive shock-induced amnesia in rodents at a dose of 0.010 (mg/kg) administered intramuscularly (im).; in short: as §1
Rattus norvegicus [12] = assay: Compound was tested for its ability (% reversal in rats) to reverse electroconvulsive shock-induced amnesia in rodents at a dose of 0.10 (mg/kg) administered intramuscularly (im).; in short: as §1
Rattus norvegicus [13] = assay: Compound was tested for its ability (% reversal in rats) to reverse electroconvulsive shock-induced amnesia in rodents at a dose of 0.001 (mg/kg) administered intramuscularly (im); in short: as §1
Rattus norvegicus [14] = assay: Compound was tested for its ability (% reversal in rats) to reverse electroconvulsive shock-induced amnesia in rodents at a dose of 100 (mg/kg) administered intramuscularly (im).; in short: as §1
Rattus norvegicus [15] = assay: Compound was tested for its ability (% reversal in rats) to reverse electroconvulsive shock-induced amnesia in rodents at a dose of 1(mg/kg) administered intramuscularly (im); in short: as §1
Mus musculus [16] = assay: Compound was tested for its ability (% reversal in mice) to reverse electroconvulsive shock-induced amnesia in rodents at a dose of 0.1 (mg/kg) administered intramuscularly (im); in short: as §1
Mus musculus [17] = assay: Compound was tested for its ability (% reversal in mice) to reverse electroconvulsive shock-induced amnesia in rodents at a dose of 1 (mg/kg) administered intramuscularly (im); in short: as §1
Mus musculus [18] = assay: Compound was tested for its ability (% reversal in mice) to reverse electroconvulsive shock-induced amnesia in rodents at a dose of 10 (mg/kg) administered intramuscularly (im); in short: as §1
Rattus norvegicus [19] = assay: Compound was tested for its ability (% reversal in rats) to reverse electroconvulsive shock-induced amnesia in rodents at a dose of 0.1 (mg/kg) administered intramuscularly (im); in short: as §1
Mus musculus [20] = assay: Compound was tested for its ability (% reversal in mice) to reverse electroconvulsive shock-induced amnesia in rodents at a dose of 100 (mg/kg) administered intramuscularly (im); in short: as §1
Rattus norvegicus [21] = assay: Compound was tested for its ability (% reversal in rats) to reverse electroconvulsive shock-induced amnesia in rodents at a dose of 10 (mg/kg) administered intramuscularly (im).; in short: as §1
Rattus norvegicus [22] = assay: Compound was tested for its ability (% reversal in rats) to reverse electroconvulsive shock-induced amnesia in rodents at a dose of 0.00010 (mg/kg) administered intramuscularly (im); in short: as §1
Rattus norvegicus [23] = assay: Compound was tested for its ability (% reversal in rats) to reverse electroconvulsive shock-induced amnesia in rodents at a dose of 50 (mg/kg) administered intramuscularly (im); in short: as §1
Mus musculus [24] = assay: Ability to reverse electroconvulsive shock-induced amnesia in rodents following 1 ug/kg i.m. administration.; in short: as §1
Mus musculus [25] = assay: Ability to reverse electroconvulsive shock-induced amnesia in rodents following 0.01 mg/kg i.m. administration.; details: route intramuscular; in short: as §1
Mus musculus [26] = assay: Ability to reverse electroconvulsive shock-induced amnesia in rodents following 0.1 mg/kg i.m. administration.; details: route intramuscular; in short: as §1

Row | Structure (SMILES) | Reversal (Rattus norvegicus [1]) | Reversal (Rattus norvegicus [3]) | Reversal (Rattus norvegicus [5]) | Reversal (Rattus norvegicus [6]) | Reversal (Rattus norvegicus [7]) | Reversal (Rattus norvegicus [8]) | also measured
1 | CC(C)CC(CS(=O)(=O)CC(=O)O)NC(=O)C1CCCN1C(=O)OCc1ccccc1 (stereo unspecified) | 50% | 0% | – | – | – | – | Reversal (Rattus norvegicus [2]): 66%
2 | CC(C)CC(N)CN1CC(=O)NC(CC(C)C)C1 (stereo unspecified) | 50% | 66% | 83% | 20% | 0% | 24% | Reversal (Rattus norvegicus [4]): 82%
3 | CC(C)CC(CNCC(=O)O)NC(=O)C1CCC(=O)N1 (stereo unspecified) | 33% | 33% | 33% | – | 0% | 50% | Reversal (Rattus norvegicus [9]): 66%
4 | CC(C)CC(/C=C/CC(N)=O)NC(=O)C1CCC(=O)N1 (stereo unspecified) | – | – | – | – | – | – | Reversal (Rattus norvegicus [10]): 11%; Reversal (Rattus norvegicus [11]): 0%; Reversal (Rattus norvegicus [12]): 44%
5 | CC(C)CC1CN(C[C@H](CC(C)C)NC(=O)[C@@H]2CCCN2C(=O)OCc2ccccc2)CC(=O)N1 (stereo partly specified) | – | 50% | 17% | 0% | 0% | 80% | Reversal (Rattus norvegicus [13]): 17%
6 | CC(C)C[C@@H](CNCC(N)=O)NC(=O)[C@@H]1CCCN1C(=O)OCc1ccccc1 | 43% | 43% | 43% | 0% | 0% | – | Reversal (Rattus norvegicus [14]): 0%
7 | CC(C)CC(CNCC(=O)O)NCC1CCCN1C(=O)OCc1ccccc1 (stereo unspecified) | 0% | 14% | 20% | – | 0% | 40% | Reversal (Rattus norvegicus [15]): 10%
8 | CC(C)CC(CSCC(=O)O)NC(=O)C1CC(=O)CN1C(=O)OCc1ccccc1 (stereo unspecified) | 17% | – | 50% | 100% | 80% | – | Reversal (Mus musculus [16]): 17%; Reversal (Mus musculus [17]): 17%; Reversal (Mus musculus [18]): 0%; Reversal (Rattus norvegicus [19]): 83%
9 | O=C1COCC2CCCN12 (stereo unspecified) | 0% | 33% | 33% | – | – | – | Reversal (Mus musculus [17]): 58%; Reversal (Mus musculus [18]): 77%; Reversal (Mus musculus [20]): 63%
10 | NC(=O)COCC(Cc1ccccc1)NC(=O)C1CCCN1C(=O)OCc1ccccc1 (stereo unspecified) | 11% | 0% | 11% | 25% | – | 25% | Reversal (Mus musculus [17]): 20%; Reversal (Mus musculus [18]): 59%; Reversal (Mus musculus [20]): 71%; Reversal (Rattus norvegicus [21]): 42%
11 | CC(C)CC(CSCC(N)=O)NC(=O)C1CCCN1C(=O)OCc1ccccc1 (stereo unspecified) | 66% | 50% | – | – | – | – | Reversal (Rattus norvegicus [22]): 0%; Reversal (Rattus norvegicus [11]): 33%
12 | CC(C)CC(NCC1CCCN1C(=O)OCc1ccccc1)C(=O)NCC(N)=O (stereo unspecified) | 11% | 0% | 0% | 80% | 60% | 60% | Reversal (Mus musculus [17]): 85%; Reversal (Mus musculus [18]): 67%; Reversal (Mus musculus [20]): 57%
13 | Cc1ccc(S(=O)(=O)N2CCCC2CNC(CNCC(=O)O)CC(C)C)cc1 (stereo unspecified) | 0% | 40% | 0% | – | 80% | – | Reversal (Rattus norvegicus [9]): 20%; Reversal (Rattus norvegicus [23]): 0%
14 | CC(C)CC(CSCC(=O)O)NC(=O)C1CCC(=O)N1C(=O)OCc1ccccc1 (stereo unspecified) | 33% | 0% | 33% | 0% | – | 0% | Reversal (Rattus norvegicus [21]): 0%
15 | NC(=O)CNC(=O)[C@H](CCCCNC(=O)OCc1ccccc1)NC(=O)[C@@H]1CCCN1 (H-Pro-Lys(Cbz)-Gly-NH2) | 60% | 60% | – | – | – | – | Reversal (Mus musculus [24]): 66%; Reversal (Mus musculus [25]): 92%; Reversal (Mus musculus [26]): 100%; Reversal (Rattus norvegicus [11]): 40%

— ChEMBL document CHEMBL1123291, “Modified di- and tripeptides of the C-terminal portion of oxytocin and vasopressin as possible cognition activation agents” (1986)
